According to ChEMBL document CHEMBL1125746, “Novel heteroarotinoids: synthesis and biological activity” (1991):

Tests used:
[1] = target: T1, Ornithine decarboxylase (Mus musculus) (UniProt P00860); experiment: Compound was evaluated for the ability to inhibit the phorbol ester induced increase of mouse epidermal ornithine decarboxylase (ODC) activity by 50% when administered topically using ODC assay.; assay type: functional
T1 sequence (whole entry): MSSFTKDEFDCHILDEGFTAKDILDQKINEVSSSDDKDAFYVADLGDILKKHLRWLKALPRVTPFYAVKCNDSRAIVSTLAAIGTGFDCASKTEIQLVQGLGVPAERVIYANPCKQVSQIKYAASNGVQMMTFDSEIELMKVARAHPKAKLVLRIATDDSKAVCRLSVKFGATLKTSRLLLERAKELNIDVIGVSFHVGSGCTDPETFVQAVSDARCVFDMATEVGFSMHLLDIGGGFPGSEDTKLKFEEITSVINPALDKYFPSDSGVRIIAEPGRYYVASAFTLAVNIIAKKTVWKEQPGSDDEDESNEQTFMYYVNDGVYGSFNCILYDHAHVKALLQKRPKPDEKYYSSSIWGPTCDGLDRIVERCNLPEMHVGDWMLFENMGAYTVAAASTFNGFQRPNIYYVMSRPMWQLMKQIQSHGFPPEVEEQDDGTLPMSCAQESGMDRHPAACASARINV
Method in brief: (§1)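 Retinoids applied topically to mouse skin at 0.1, 1.0, 5.0, 10 and 50 nmol, 1 h before 10 nmol TPA. Epidermal ODC activity measured 4.5 h after TPA as nmol CO2/30 min per mg protein. ID50 (dose giving 50% inhibition of TPA-induced ODC) read from dose-response curves; three experiments, results normalized.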

HL-60 = experiment: Compound was evaluated for the retinoid-induced differentiation of the human myeloid leukemia cell line HL-60 using trans-retinoic acid as the standard.; assay type: functional; conditions: read-out: ED50 (the source's name)
[2] = target: T1, Ornithine decarboxylase (Mus musculus); experiment: Compound was evaluated for the ability to inhibit the phorbol ester induced increase of mouse epidermal ornithine decarboxylase; assay type: functional; method in brief: as §1
[3] = target: T1, Ornithine decarboxylase (Mus musculus); experiment: Compound was evaluated for the percentage inhibition of test retinoid as compared to the control by ODCassay; assay type: functional; conditions: concentration not given here
Method in brief: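 Single topical retinoid dose of 34 nmol given 1 h before 10 nmol TPA on mouse skin. Epidermal ODC assayed 4.5 h after TPA as nmol CO2/30 min per mg protein. Three groups of two mice each. % inhibition = [(ODC with TPA) − (ODC with TPA + retinoid)]/(ODC with TPA) × 100.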

[4] = target: Ornithine decarboxylase (Mus musculus) (UniProt P00860); experiment: Compound was evaluated for the ability to inhibit the phorbol ester induced increase of mouse epidermal ornithine decarboxylase (ODC) activity by 50% when administered topically using ODC assay.

SMILES	ID50 [1] [µM]	EC50 (HL-60) [µM]	other results
CC1(C)CCOc2ccc(/C(=C/c3ccc(C(=O)O)cc3)C(F)(F)F)cc21	> 0.05	> 1	–
C/C(=C\c1ccc(C(=O)O)cc1)c1ccc2c(c1)C(C)(C)CS2.CCCCCCCCCCCCCC(=O)OCC1(C)[C@H]2[C@@H]3C=C(CO)C[C@]4(O)C(=O)C(C)=C[C@H]4[C@@]3(O)[C@H](C)[C@@H](O)[C@]21OC(C)=O (some centres undefined)	–	–	ID50 [2]: 0.022 µM; inhibition [3]: 91%
CC1(C)CCSc2ccc(/C(=C/c3ccc(C(=O)O)cc3)C(F)(F)F)cc21	0.035	> 1	–
COC(=O)c1ccc(/C=C(\C)c2ccc3c(c2)C(C)(C)CC(C)(C)S3)cc1	–	–	ID50 [4]: 0.0003 µM
C/C(=C\C=C\[C@H]1C[C@@H]1C(=O)O)c1ccc2c(c1)C(C)(C)CCS2	0.035	> 1	–
CC1=C(/C=C/C(C)=C/C=C/C(C)=C/C(=O)O)C(C)(C)CCC1 [TRETINOIN]	0.00012	0.05	–
CC1=C(/C=C/C(C)=C/C=C/C(C)=C\C(=O)O)C(C)(C)CCC1 [ISOTRETINOIN]	–	0.1	–
CCCCCCCCCCCCCC(=O)OCC1(C)[C@H]2[C@@H]3C=C(CO)C[C@]4(O)C(=O)C(C)=C[C@H]4[C@@]3(O)[C@H](C)[C@@H](O)[C@]21OC(C)=O.COC(=O)c1ccc(/C=C(\C)c2ccc3c(c2)C(C)(C)CS3)cc1 (some centres undefined)	–	–	ID50 [2]: 0.0012 µM; inhibition [3]: 94%
CC(/C=C/C=C(\C)c1ccc2c(c1)C(C)(C)CCS2)=C\C(=O)O	0.0033	0.5	–

More lines, main results first:

ID50 [1] [µM]	EC50 (HL-60) [µM]	SMILES	other results
> 0.05	–	COC(=O)c1ccc(/C=C(/c2ccc3c(c2)C(C)(C)CCO3)C(F)(F)F)cc1	–
0.0037	> 1	CC(/C=C/C=C(\C)c1ccc2c(c1)C(C)(C)CC(C)(C)S2)=C\C(=O)O	–
0.00031	> 1	C/C(=C\c1ccc(C(=O)O)cc1)c1ccc2c(c1)C(C)(C)CC(C)(C)S2	–
> 0.05	–	COC(=O)c1ccc(/C=C(/c2ccc3c(c2)C(C)(C)CCS3)C(F)(F)F)cc1	–
> 0.05	–	CC1(C)CC(C)(C)c2cc(/C(=C/c3ccc(C(=O)O)cc3)C(F)(F)F)ccc2S1	–
> 0.05	–	COC(=O)c1ccc(/C=C(/c2ccc3c(c2)C(C)(C)CC(C)(C)S3)C(F)(F)F)cc1	–
